Experimental data from ChEMBL document CHEMBL4689842, “EUbOPEN Chemogenomics Library wave 1” (2021).
Several values for one entry are separate records, joined by “and”; a condition that tells them apart may be missing. Identical values can stand only once.

System: HEK-293T
Experiment: Multiplex assay against HEK293T;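 on Population Tubulin-Different-Phenotype (%): share of the cells with healthy nuclei that show this phenotype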
Assay type: toxicity, cell-based
Settings: human
Method in brief: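 Cells stained live at seeding with Hoechst33342, BioTracker Green Microtubule Cytoskeleton Dye, MitoTracker Red and Annexin V Alexa Fluor 680 were imaged on a CQ1 microscope at 37°C and 5% CO2 after compound addition. Their classification by CellPathfinder machine-learning gating ran from Hoechst high-intensity objects versus normal cells, to healthy, pyknosed or fragmented nuclei among normal cells, to mitotic or apoptotic among pyknosed cells. Tubulin, mitochondrial-mass and membrane-permeability phenotypes are per cents of healthy-nucleus cells.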

[1] = 12 h, 1 µM, compound concentration 1 uM, replicate 1
[2] = 12 h, 1 µM, compound concentration 1 uM, replicate 2
[3] = 24 h, 1 µM, compound concentration 1 uM, replicate 1
[4] = 24 h, 1 µM, compound concentration 1 uM, replicate 2
[5] = 12 h, 10 µM, compound concentration 10 uM, replicate 1
[6] = 12 h, 10 µM, compound concentration 10 uM, replicate 2
[7] = 24 h, 10 µM, compound concentration 10 uM, replicate 1
[8] = 24 h, 10 µM, compound concentration 10 uM, replicate 2
[9] = 48 h, 1 µM, compound concentration 1 uM, replicate 1
[10] = 48 h, 1 µM, compound concentration 1 uM, replicate 2
[11] = 48 h, 10 µM, compound concentration 10 uM, replicate 1
[12] = 48 h, 10 µM, compound concentration 10 uM, replicate 2

With `Cn1cc(C2=C(c3cn(C4CCN(Cc5ccccn5)CC4)c4ccccc34)C(=O)NC2=O)c2ccccc21` [ENZASTAURIN] as the molecule, how does the “Population Apoptotic (%)” value [1] read?
Its value is 23% and 42%.

And the “Population Fragmented Nuclei (%)” value [1]?
Its value is 18% and 16%.

And the “Population Healthy Nuclei (%)” value [1]?
Its value is 49% and 29%.

What about the “Population Hoechst High Intensity Objects (%)” value [1] of the same molecule?
The value was 14% and 15%.

What about the “Population Membrane Permeable-Phenotype (%)” value [1] of the same molecule?
The value was 13% and 12%.

What about the “Population Mitotic Cells (%)” value [1] of the same molecule?
The value was 76% and 57%.

What about the “Population Normal (%)” value [1] of the same molecule?
The value was 85% and 84%.

And the “Population Pyknosed Nuclei (%)” value [1]?
The value was 31% and 53%.

What about the “Total Cell Count” value [1] of the same molecule?
The value was 539 and 569.

What about the “Population Apoptotic (%)” value [2] of the same molecule?
Its value is 28% and 14%.

And the “Population Fragmented Nuclei (%)” value [2]?
Its value is 3% and 4%.

And the “Population Healthy Nuclei (%)” value [2]?
Its value is 77% and 86%.

What about the “Population Hoechst High Intensity Objects (%)” value [2] of the same molecule?
Its value is 6% and 4%.

And the “Population Membrane Permeable-Phenotype (%)” value [2]?
The value was 2% and 6%.

And the “Population Mitochondria Different-Phenotype (%)” value [2]?
Its value is 72% and 25%.

And the “Population Mitotic Cells (%)” value [2]?
The value was 71% and 85%.

And the “Population Normal (%)” value [2]?
The value was 93% and 95%.

What about the “Population Pyknosed Nuclei (%)” value [2] of the same molecule?
Its value is 19% and 9%.

What about the “Population Tubulin-Different-Phenotype (%)” value [2] of the same molecule?
Its value is 87% and 37%.

And the “Total Cell Count” value [2]?
The value was 1031 and 1115.

What about the “Population Apoptotic (%)” value [3] of the same molecule?
The value was 49% and 19%.

And the “Population Fragmented Nuclei (%)” value [3]?
Its value is 19% and 16%.

What about the “Population Healthy Nuclei (%)” value [3] of the same molecule?
The value was 39% and 65%.

And the “Population Hoechst High Intensity Objects (%)” value [3]?
The value was 24% and 11%.

And the “Population Membrane Permeable-Phenotype (%)” value [3]?
The value was 11% and 6%.

And the “Population Mitotic Cells (%)” value [3]?
The value was 50% and 80%.

And the “Population Normal (%)” value [3]?
The value was 75% and 88%.

What about the “Population Pyknosed Nuclei (%)” value [3] of the same molecule?
The value was 41% and 18%.

And the “Population Tubulin-Different-Phenotype (%)” value [3]?
The value was 76% and 32%.

What about the “Total Cell Count” value [3] of the same molecule?
The value was 506 and 516.

And the “Population Fragmented Nuclei (%)” value [4]?
Its value is 4% and 12%.

And the “Population Healthy Nuclei (%)” value [4]?
The value was 85% and 83%.

What about the “Population Hoechst High Intensity Objects (%)” value [4] of the same molecule?
The value was 9% and 5%.

And the “Population Membrane Permeable-Phenotype (%)” value [4]?
Its value is 3% and 4%.

What about the “Population Mitotic Cells (%)” value [4] of the same molecule?
Its value is 68% and 93%.

What about the “Population Normal (%)” value [4] of the same molecule?
Its value is 90% and 94%.

What about the “Population Tubulin-Different-Phenotype (%)” value [4] of the same molecule?
The value was 77% and 27%.

And the “Total Cell Count” value [4]?
The value was 1011 and 1578.

What does the source list for `O=C(NCCCC1CCCCC1)c1ccc(CNC(=O)c2cnn(-c3ccccc3)c2C(F)(F)F)cc1` [SR-321]?
Population Apoptotic (%) [1]: 40% and 29% and 42%; Population Fragmented Nuclei (%) [1]: 15% [middle of 4 runs]; Population Healthy Nuclei (%) [1]: 31% and 37% and 67%; Population Hoechst High Intensity Objects (%) [1]: 14% [middle of 4 runs]; Population Membrane Permeable-Phenotype (%) [1]: 2% and 0% and 3%; Population Mitotic Cells (%) [1]: 59% and 70% and 57%; Population Normal (%) [1]: 85% and 83% and 90% and 88%; Total Cell Count [1]: 312 [middle of 4 runs]; Population Apoptotic (%) [2]: 10% [middle of 4 runs]; Population Fragmented Nuclei (%) [2]: 6% [middle of 4 runs]; Population Healthy Nuclei (%) [2]: 42% [middle of 4 runs]; Population Hoechst High Intensity Objects (%) [2]: 3% and 2% and 5%; Population Membrane Permeable-Phenotype (%) [2]: 10% and 8% and 1%; Population Mitochondria Different-Phenotype (%) [2]: 10% and 19% and 7%; Population Mitotic Cells (%) [2]: 85% and 90% and 89% and 92%; Population Normal (%) [2]: 96% and 97% and 94%; Population Apoptotic (%) [5]: 50% [middle of 4 runs]; Population Fragmented Nuclei (%) [5]: 16% [middle of 4 runs]; Population Hoechst High Intensity Objects (%) [5]: 17% [middle of 4 runs]; Population Membrane Permeable-Phenotype (%) [5]: 6% and 2% and 4%; Population Mitotic Cells (%) [5]: 60% [middle of 4 runs]; Population Normal (%) [5]: 86% and 81% and 82% and 89%; Total Cell Count [5]: 302 [middle of 4 runs]; Population Healthy Nuclei (%) [6]: 38% [middle of 4 runs]; Population Hoechst High Intensity Objects (%) [6]: 4% and 2% and 3%; Population Membrane Permeable-Phenotype (%) [6]: 5% and 3% and 0%; Population Mitotic Cells (%) [6]: 86% [middle of 4 runs]; Population Normal (%) [6]: 95% and 97% and 96%; Population Tubulin-Different-Phenotype (%) [6]: 32% [middle of 4 runs]; Population Fragmented Nuclei (%) [3]: 13% [middle of 4 runs]; Population Healthy Nuclei (%) [3]: 42% and 36% and 81%; Population Hoechst High Intensity Objects (%) [3]: 15% [middle of 4 runs]; Population Membrane Permeable-Phenotype (%) [3]: 2% [middle of 4 runs]; Population Mitotic Cells (%) [3]: 59% and 54% and 58% and 86%; Population Normal (%) [3]: 87% and 83% and 84% and 93%; Total Cell Count [3]: 361 [middle of 4 runs]; Population Healthy Nuclei (%) [4]: 65% [middle of 4 runs]; Population Hoechst High Intensity Objects (%) [4]: 2% and 3%; Population Membrane Permeable-Phenotype (%) [4]: 11% [middle of 4 runs]; Population Mitotic Cells (%) [4]: 82% and 89% and 94%; Population Normal (%) [4]: 97% and 96%; Population Tubulin-Different-Phenotype (%) [4]: 20% [middle of 4 runs]; Population Apoptotic (%) [7]: 57% [middle of 4 runs]; Population Fragmented Nuclei (%) [7]: 16% and 19% and 18%; Population Membrane Permeable-Phenotype (%) [7]: 0% and 4% and 6%; Population Mitotic Cells (%) [7]: 53% [middle of 4 runs]; Population Normal (%) [7]: 81% and 80% and 85% and 93%; Population Tubulin-Different-Phenotype (%) [7]: 59% and 53% and 26%; Population Healthy Nuclei (%) [8]: 55% [middle of 4 runs]; Population Hoechst High Intensity Objects (%) [8]: 3% and 4%; Population Mitotic Cells (%) [8]: 73% and 81% and 95%; Population Normal (%) [8]: 96% and 95%; Population Tubulin-Different-Phenotype (%) [8]: 44% [middle of 4 runs]; Population Apoptotic (%) [9]: 41% and 50% and 34%; Population Fragmented Nuclei (%) [9]: 14% and 21% and 17%; Population Healthy Nuclei (%) [9]: 34% and 40%; Population Hoechst High Intensity Objects (%) [9]: 14% and 20%; Population Membrane Permeable-Phenotype (%) [9]: 4% and 2%; Population Mitochondria Different-Phenotype (%) [9]: 31% and 29%; Population Mitotic Cells (%) [9]: 58% and 49% and 65%; Population Normal (%) [9]: 85% and 79%; Population Pyknosed Nuclei (%) [9]: 50% and 38% and 42%; Population Tubulin-Different-Phenotype (%) [9]: 27% and 29%; Total Cell Count [9]: 401 and 332 and 411; Population Apoptotic (%) [10]: 9% and 8% and 13%; Population Fragmented Nuclei (%) [10]: 6% and 5%; Population Healthy Nuclei (%) [10]: 79% and 76% and 82%; Population Hoechst High Intensity Objects (%) [10]: 3% and 5%; Population Membrane Permeable-Phenotype (%) [10]: 8% and 6%; Population Mitochondria Different-Phenotype (%) [10]: 3% and 7% and 6%; Population Mitotic Cells (%) [10]: 90% and 91% and 86%; Population Normal (%) [10]: 96% and 94%; Population Pyknosed Nuclei (%) [10]: 13% and 17% and 11%; Population Tubulin-Different-Phenotype (%) [10]: 18% and 22% and 15%; Total Cell Count [10]: 377 and 459 and 394; Population Apoptotic (%) [11]: 48% and 63% and 54%; Population Fragmented Nuclei (%) [11]: 23% and 25%; Population Healthy Nuclei (%) [11]: 28% and 27% and 18%; Population Hoechst High Intensity Objects (%) [11]: 19% and 20% and 16%; Population Membrane Permeable-Phenotype (%) [11]: 0% and 1%; Population Mitochondria Different-Phenotype (%) [11]: 73% and 83%; Population Mitotic Cells (%) [11]: 51% and 36% and 45%; Population Normal (%) [11]: 80% and 79% and 83%; Population Pyknosed Nuclei (%) [11]: 47% and 48% and 56%; Population Tubulin-Different-Phenotype (%) [11]: 32% and 59%; Total Cell Count [11]: 274 and 281 and 324; Population Apoptotic (%) [12]: 30% and 26% and 20%; Population Fragmented Nuclei (%) [12]: 6% and 5% and 8%; Population Healthy Nuclei (%) [12]: 78% and 75% and 74%; Population Hoechst High Intensity Objects (%) [12]: 3% and 2%; Population Membrane Permeable-Phenotype (%) [12]: 5% and 2%; Population Mitochondria Different-Phenotype (%) [12]: 27% and 41% and 31%; Population Mitotic Cells (%) [12]: 69% and 73% and 79%; Population Normal (%) [12]: 96% and 97%; Population Pyknosed Nuclei (%) [12]: 15% and 19% and 17%; Population Tubulin-Different-Phenotype (%) [12]: 50% and 52% and 49%; Total Cell Count [12]: 396 and 327 and 349
